From PubChem
Only some compounds are listed: those with a hit (about 4.1% of all), similar ones and a draw of the others.
MrgX1 agonist: human MrgX1 receptor agonism, primary screen; Q96LB2; MrgX1-HEK293 cells, Fluo-4 calcium fluorescence, agonist mode; hits give high values; B-score at 10 µM; actives 0.44% (n = 310,000); AID 588627;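 active = calcium response B-score plate-corrected fluorescence ratio at least 3 library SD, with starting fluorescence B-score inside 5 SD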
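Material: MrgX1-expressing HEK293 cells / Dosing: compound as first of three additions / Incubation: overnight seeding, then 1 h dark dye loading / Signal: Fluo-4 NW calcium fluorescence / Evaluation: B-scored fluorescence response ratio / Benchmarks: positive and negative control wells on each plate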
MrgX1 antag: blocks BAM8-22 activation of human MrgX1 receptor; MRGX1-HEK293 calcium flux, Fluo-4, BAM8-22 antagonism; hits give low values; Q96LB2; AID 588676; B-score at 10 µM; actives 1.3% (n = 310,000);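 active = calcium-response B-score plate-corrected more than 3 library SD below zero, starting fluorescence within 5 deviations, no agonist response on first addition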;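 also: peak minus trough fluorescence over baseline after final BAM8-22 challenge near maximal dose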
MrgX1 PAM: human MrgX1 positive allosteric modulation, primary screen. Q96LB2. MrgX1-HEK293, Fluo-4 calcium flux, FDSS; hits give high values. B-score at 10 µM. actives 0.63% (n = 310,000);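 active = plate-corrected calcium response at least 3 library SD above typical, normal starting fluorescence, not activating the receptor alone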;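 also: compound read alongside a low EC10 to EC30 dose of BAM8-22 agonist; peak minus trough fluorescence over baseline measured at the second addition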
Kir21 block: Kir2.1 (mouse) channel inhibition; actives 0.85% (n = 310,000); P35561; B-score at 10 µM; HEK293-Kir2.1, FluxOR thallium flux fluorescence; hits give low values;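 active = fluorescence ratio B-score at or below minus 3 SD of library scores, with starting-brightness B-score within 2 SD, cut at about -4.2 in these data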;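 also: channel flux triggered by added potassium and thallium sulfate stimulus; B-score of peak minus minimum fluorescence over baseline after thallium stimulus; more negative B-score means stronger Kir2.1 block with less thallium influx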
Target sequence (P35561 whole entry, looked up): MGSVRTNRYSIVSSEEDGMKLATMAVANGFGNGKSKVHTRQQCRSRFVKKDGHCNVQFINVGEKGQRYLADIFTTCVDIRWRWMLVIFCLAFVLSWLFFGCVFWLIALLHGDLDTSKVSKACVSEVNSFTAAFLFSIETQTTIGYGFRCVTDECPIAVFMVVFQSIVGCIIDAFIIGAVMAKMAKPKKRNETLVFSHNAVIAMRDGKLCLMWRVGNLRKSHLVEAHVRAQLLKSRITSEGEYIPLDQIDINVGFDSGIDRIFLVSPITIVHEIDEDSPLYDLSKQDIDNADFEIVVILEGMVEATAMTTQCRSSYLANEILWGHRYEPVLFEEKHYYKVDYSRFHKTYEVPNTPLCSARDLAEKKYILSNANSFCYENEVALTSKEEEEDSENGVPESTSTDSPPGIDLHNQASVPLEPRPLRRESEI
RGS4 block: inhibitors of human RGS4 | B-score at 10 µM | actives 0.45% (n = 310,000) | AID 463165 | HEK293 M3R/RGS4 inducible, Fluo-4 calcium flux; hits give high values; triggered by carbachol at its EC20;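 active = B-score, a plate-corrected calcium signal, over three deviations above library mean, with baseline fluorescence within five deviations of library mean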;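 also: RGS4 expression induced by doxycycline in cells with stable M3 receptor; B-score is computed from the integrated fluorescence ratio over baseline after carbachol; higher B-score means a larger calcium signal and so more RGS4 inhibition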
Target sequence (P49798 whole entry, looked up): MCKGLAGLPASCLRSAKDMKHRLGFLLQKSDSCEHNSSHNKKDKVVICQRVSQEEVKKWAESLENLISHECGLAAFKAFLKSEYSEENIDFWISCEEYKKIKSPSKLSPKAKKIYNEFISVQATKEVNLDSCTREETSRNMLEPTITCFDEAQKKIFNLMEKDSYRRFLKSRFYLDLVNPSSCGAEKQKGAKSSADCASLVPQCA
RGS4 pot: potentiators or activators of RGS4 | HEK293 M3R/inducible RGS4, carbachol calcium flux Fluo4; hits give low values | B-score at 10 µM | actives 0.92% (n = 310,000) | AID 463111;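 active = B-score of the integrated calcium signal more than 4 SD below the library mean, with starting fluorescence not abnormally high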;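 also: negative B-score means reduced calcium response which marks RGS4 activation or potentiation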
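Assay system: Inducible-RGS4 HEK293 cells carrying M3 receptor | Schedule: Compound preincubation 20 min at room temperature before agonist | Signal: Kinetic calcium fluorescence imaging with Fluo4-AM dye, 2 µM | Read-out basis: B score from integrated fluorescence ratio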
RGS4 inh valid: validation of RGS4 inhibitors. actives 65% (n = 1,700). calcium response, % at 10 µM. HEK293 M3R/RGS4, carbachol calcium Fluo-4 fluorescence; carbachol added at its EC20; 0 = buffer wells, 100 = carbachol control. AID 492999. shares compounds with RGS4 block;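 active = duplicate-averaged calcium response above the buffer-only control mean plus 5 SD of those controls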;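 also: integrated fluorescence ratio F max minus min over baseline F0; higher response in RGS4-induced cells means RGS4 inhibition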
RGS4 uninduced: non-induced cell nonspecific activity of RGS4 inhibitors; actives 20% (n = 1,900); shares compounds with RGS4 block; AID 493000; HEK293 M3R non-induced, carbachol calcium Fluo-4; submaximal (EC20) carbachol stimulus; buffer wells 0%, carbachol control wells 100%; activity (percent), % at 10 µM; call rule not given here;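 also: RGS4 induction absent so cells express M3R without RGS4; higher means more calcium signal and flags a non-specific hit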
RGS4 inh ctr2: second RGS4 inhibitor counter-screen in uninduced cells lacking carbachol; shares compounds with RGS4 block; HEK293 M3R/RGS4 non-induced, Fluo-4 calcium, no carbachol; normalised: buffer wells 0%, carbachol wells 100%; calcium response (agonist-mode artifact), % at 10 µM; actives 22% (n = 1,900);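 active = duplicate-averaged calcium rise in uninduced cells above buffer wells' mean plus 5 SD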
* = called active by the depositor.

What do the screens show for `O=C(CN1C(=O)c2cccnc2Oc2ccc(Cl)cc21)NC1CCCC1`?
MrgX1 agonist: inactive; MrgX1 antag: inactive; MrgX1 PAM: inactive; Kir21 block: -1.7; RGS4 block: inactive; RGS4 pot: inactive

What do the screens show for `COc1ccc(-c2csc(CCn3nc(C)cc3C)n2)cc1OC`?
MrgX1 agonist: inactive; MrgX1 antag: inactive; MrgX1 PAM: inactive; Kir21 block: -0.42; RGS4 block: inactive; RGS4 pot: inactive

What do the screens show for `O=C(CCn1c(=S)oc2ccccc21)N1CCCCC1`?
MrgX1 agonist: inactive; MrgX1 antag: inactive; MrgX1 PAM: inactive; Kir21 block: 0.15; RGS4 block: inactive; RGS4 pot: inactive

What do the screens show for `O=C(CSc1nnc(SCc2cccc3ccccc23)s1)N/N=C/c1c[nH]c2ccccc12`?
MrgX1 agonist: inactive; MrgX1 antag: inactive; MrgX1 PAM: inactive; Kir21 block: 0.08; RGS4 block: 4.7*; RGS4 pot: inactive; RGS4 inh valid: 20%*; RGS4 uninduced: inactive; RGS4 inh ctr2: inactive

How did COC(=O)c1cc2c(ccn2-c2ccc(F)cc2)n1CC(C)C do in these assays?
MrgX1 agonist: inactive; MrgX1 antag: inactive; MrgX1 PAM: inactive; Kir21 block: 0.16; RGS4 block: 11*; RGS4 pot: inactive; RGS4 inh valid: 36%*; RGS4 uninduced: inactive; RGS4 inh ctr2: inactive

How did CC1=C(C(=O)c2ccccc2)C(c2cn(-c3ccccc3)nc2-c2ccc(Cl)cc2)NC(=S)N1 (stereo unspecified) do in these assays?
MrgX1 agonist: inactive; MrgX1 antag: inactive; MrgX1 PAM: inactive; Kir21 block: -0.15; RGS4 block: 4.9*; RGS4 pot: inactive; RGS4 inh valid: 10%*; RGS4 uninduced: inactive; RGS4 inh ctr2: 9.0%*

Results for Cc1ccc(Nc2nc(N)c3ccccc3n2)cc1Cl ?
MrgX1 agonist: inactive; MrgX1 antag: inactive; MrgX1 PAM: inactive; Kir21 block: -13*; RGS4 block: 7.3*; RGS4 pot: inactive; RGS4 inh valid: 9.5%*; RGS4 uninduced: inactive; RGS4 inh ctr2: inactive

What do the screens show for `Cc1cc(OC(C)C(=O)NC(Cc2c[nH]c3ccc(O)cc23)C(=O)O)c2c(C)cc(=O)oc2c1` (stereo unspecified)?
MrgX1 agonist: inactive; MrgX1 antag: inactive; MrgX1 PAM: inactive; Kir21 block: 1.3; RGS4 block: inactive; RGS4 pot: inactive

How did Cc1ccc(-c2cc(-c3ccc4c(c3)OCO4)c(C#N)c(N)n2)o1 do in these assays?
MrgX1 agonist: inactive; MrgX1 antag: inactive; MrgX1 PAM: inactive; Kir21 block: 2.4; RGS4 block: 8.8*; RGS4 pot: inactive; RGS4 inh valid: inactive; RGS4 uninduced: inactive; RGS4 inh ctr2: inactive

Results for COCCCNC(=S)N(CCCO)Cc1cc2cc3c(cc2[nH]c1=O)OCO3 ?
MrgX1 agonist: inactive; MrgX1 antag: inactive; MrgX1 PAM: inactive; Kir21 block: 0.45; RGS4 block: inactive; RGS4 pot: inactive; RGS4 uninduced: inactive; RGS4 inh ctr2: inactive

What do the screens show for `O=C1c2[nH]nc(-c3ccccc3O)c2C(c2ccc(F)cc2)N1Cc1ccco1` (stereo unspecified)?
MrgX1 agonist: inactive; MrgX1 antag: inactive; MrgX1 PAM: inactive; Kir21 block: -0.32; RGS4 block: 9*; RGS4 pot: inactive; RGS4 inh valid: 20%*; RGS4 uninduced: inactive; RGS4 inh ctr2: inactive

How did O=C(Nc1ccc(N2CCOCC2)cc1)C1(c2ccc(Cl)cc2)CCC1 do in these assays?
MrgX1 agonist: inactive; MrgX1 antag: inactive; MrgX1 PAM: inactive; Kir21 block: -1.7; RGS4 block: inactive; RGS4 pot: inactive

What do the screens show for `O=C(/C=C/c1ccc(F)cc1)Nc1ccc(S(=O)(=O)Nc2ncccn2)cc1`?
MrgX1 agonist: inactive; MrgX1 antag: inactive; MrgX1 PAM: inactive; Kir21 block: 2; RGS4 block: inactive; RGS4 pot: inactive; RGS4 inh valid: inactive; RGS4 uninduced: inactive; RGS4 inh ctr2: 29%*

Results for O=C(CSc1nnc(SCc2ccc(Cl)cc2)s1)N/N=C/c1c[nH]c2ccccc12 ?
MrgX1 agonist: inactive; MrgX1 antag: inactive; MrgX1 PAM: inactive; Kir21 block: 0.74; RGS4 block: inactive; RGS4 pot: inactive; RGS4 uninduced: inactive; RGS4 inh ctr2: inactive

Results for COc1ccc(C(C[N+](=O)[O-])c2c(-c3ccccc3)cc3ccccn23)c(OC)c1 (stereo unspecified) ?
MrgX1 agonist: 54*; MrgX1 antag: inactive; MrgX1 PAM: inactive; Kir21 block: 0.81; RGS4 block: inactive; RGS4 pot: inactive; RGS4 inh valid: inactive; RGS4 uninduced: inactive; RGS4 inh ctr2: 20%*

What do the screens show for `CCCN1CCN(C(=O)c2cc(COc3ccc4ncccc4c3)on2)CC1`?
MrgX1 agonist: inactive; MrgX1 antag: inactive; MrgX1 PAM: inactive; Kir21 block: -0.42; RGS4 block: inactive; RGS4 pot: inactive

What do the screens show for `Cc1cc(O)c(C(=O)/C=C/c2ccc(C(C)C)cc2)c(=O)o1`?
MrgX1 agonist: inactive; MrgX1 antag: inactive; MrgX1 PAM: inactive; Kir21 block: -0.11; RGS4 block: inactive; RGS4 pot: inactive

What do the screens show for `Cc1cccc(N=Cc2c(O)cc(C)oc2=O)c1`?
MrgX1 agonist: inactive; MrgX1 antag: inactive; MrgX1 PAM: inactive; Kir21 block: -0.17; RGS4 block: inactive; RGS4 pot: inactive

How did COCCNC(=O)c1ccccc1N(Cc1ccccc1)S(=O)(=O)c1ccccc1 do in these assays?
MrgX1 agonist: inactive; MrgX1 antag: inactive; MrgX1 PAM: inactive; Kir21 block: 0.73; RGS4 block: inactive; RGS4 pot: inactive

Results for CC(=O)c1ccc(S(=O)(=O)N2CCC(c3nnc(SCCN4CCCC4)n3C)CC2)cc1 ?
MrgX1 agonist: inactive; MrgX1 antag: inactive; MrgX1 PAM: inactive; Kir21 block: 3.2; RGS4 block: inactive; RGS4 pot: inactive

What do the screens show for `COc1cc(/C=N/NC(=S)Nc2cccc(Cl)c2C)ccc1OCC(=O)N1CC(C)OC(C)C1` (stereo unspecified)?
MrgX1 agonist: inactive; MrgX1 antag: inactive; MrgX1 PAM: inactive; Kir21 block: 0.37; RGS4 block: 13*; RGS4 pot: inactive; RGS4 inh valid: inactive; RGS4 uninduced: inactive; RGS4 inh ctr2: inactive
